The values below come from ChEMBL document CHEMBL5042515, “Design and Evaluation of a Novel Peptide-Drug Conjugate Covalently Targeting SARS-CoV-2 Papain-like Protease” (J Med Chem, 2022).

The test system of data set [1] is Severe acute respiratory syndrome coronavirus 2. As to the kind of experiment: Covalent binding affinity to SARS-CoV-2 PLpro by SDS-PAGE analysis.
A short description of data set [2]: Drug uptake in human HeLa cells at 10 uM for 4 hrs by tryphan blue staining based flow cytometry relative to control. It counts as ADME, cell-based. A general note: In flow cytometry, cells or beads pass a laser one at a time.
Data set [3] concerns Severe acute respiratory syndrome-related coronavirus. As to the kind of experiment: Inhibition of SARS-CoV PLpro using LRGG-ACC as substrate at <=1000 uM preincubated for 60 mins followed by substrate addition and measured for 30 mins by enzymatic assay. The following applies: dose microM <=1000, time 90.0 min.
The nature of data set [4]: Inhibition of SARS-CoV-2 PLpro using LRGG-ACC as substrate preincubated for 60 mins followed by substrate addition and measured for 30 mins by enzymatic assay. The arrangement: species or system Severe acute respiratory syndrome coronavirus 2. The method in brief: (§1)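 Recombinant His-tagged SARS-CoV-2 PLpro (E. coli BL21(DE3), Ni-NTA then gel filtration) at 0.1 μM, preincubated 1 h at 37 °C with inhibitor diluted from 800 μM. Buffer: 50 mM HEPES pH 7.4, 0.1 mg/mL BSA, 5 mM DTT. Ac-LRGG-ACC substrate at 1 μM final. Fluorescence read at ex 355/em 460 nm for 30 min, at least three times; IC50 from curve fitting.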

Data set [5] has as its target Replicase polyprotein 1ab (Middle East respiratory syndrome-related coronavirus (isolate UnitedKingdom/H123990006/2012) (Betacoronavirus England 1) (Humancoronavirus EMC)) (UniProt K9N7C7). As to the kind of experiment: Inhibition of MERS PLpro using LRGG-ACC as substrate upto 1000 uM preincubated for 60 mins followed by substrate addition and measured for 30 mins by enzymatic assay. The settings on record: dose microM <=1000, time 90.0 min.

In another data set the test system is HEK293T. As to the kind of experiment: Covalent binding affinity to SARS-CoV-2 PLpro spiked in HEK293T cells lysate at 10 uM incubated for 1 hr by SDS gel analysis. It counts as subcellular. The following applies: Severe acute respiratory syndrome coronavirus 2. The method in brief: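 293T cell lysate (300 μg protein) spiked with PLpro (5 μM), then treated with 10 μM FAM-labeled peptide. Labeling read as fluorescent bands on gel.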

Data set [6] relates to HEK-293T. As to the kind of experiment: Cytotoxicity against HEK293T cells assessed as inhibition of cell growth at 1.56 to 100 uM incubated for 24 hrs by MTT assay. The data set is classed as toxicity, cell-based. The following applies: human, dose 1.56-100 µM. The method in brief:
(§2)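 A549 (RPMI-1640) or 293T (DMEM) cells with 10% FBS, plated overnight, then treated 24 h at 1.56–100 μM in medium with 5% FBS. MTT (5 mg/mL reagent) added for 4 h at 37 °C, dissolved in DMSO, absorbance read at 490 nm. DMSO-only control; at least three independent measurements.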
For orientation: Formazan colour is commonly taken as a measure of viable cells.

Another data set relates to A549. As to the kind of experiment: Cytotoxicity against human A549 cells assessed as inhibition of cell growth at 1.56 to 100 uM incubated for 24 hrs by MTT assay. The data set is classed as toxicity, cell-based. The following applies: a549, 24 h, dose 1.56-100 µM. The method in brief:
as §2

A short description of data set [7]: Hemolytic activity against mouse erythrocyte at 0 to 60 uM for 1.5 hrs by microplate reader analysis. The data set is classed as toxicity, cell-based. The settings on record: dose 0-60 µM. The gist of the method:
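Fresh mouse erythrocytes washed and resuspended in PBS at 10^8/mL, then exposed to serial dilutions starting at 60 μM for 1.5 h at 37 °C. Supernatant hemoglobin read by absorbance. 0.1% Triton X-100 used as 100% control and PBS as blank; % hemolysis calculated relative to both.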

Data set [8] deals with Severe acute respiratory syndrome coronavirus 2. As to the kind of experiment: Covalent binding affinity to SARS-CoV-2 PLpro assessed as reaction efficiency at 0 to 25 uM for 2 hrs by SDS-PAGE analysis. The settings on record: dose 0-25 µM. The method in brief: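 Purified SARS-CoV-2 PLpro (5 μM) incubated with peptide at 0, 2.5, 5, 10, 15, 20 and 25 μM in PBS (pH 7.4, 37 °C). Conjugation resolved on 15% SDS-PAGE.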

The test system is the same in data set [9]. Kind of data set: Covalent binding affinity to SARS-CoV-2 PLpro Cys111 at 30 uM for 4 hrs by In-gel trypsin digestion based MS-MS analysis. The method in brief: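 Peptide (30 μM) with PLpro (5 μM) in Tris buffer, 37 °C, 4 h. Conjugate band excised from 15% SDS-PAGE, destained with ammonium bicarbonate/acetonitrile and trypsin-digested overnight at 16 °C. Peptides extracted in 50% acetonitrile/0.5% formic acid for MS/MS mapping of the modified residue.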

Data set [10] relates to HEK-293T. Kind of data set: Antiviral activity against HEK293T cells co-transfected with plasmids encoding Myc-tagged ISG15, E1/E2/E3 ubiquitin ligases, SARS-CoV-2 PLpro fused with EGFP assessed as recovery of intracellular ISGylation level incubated for 24 hrs by immunoblot analysis. It counts as functional, cell-based. The settings on record: Homo sapiens. The method in brief:
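HEK293T cells co-transfected with Myc-ISG15, E1/E2/E3 ligases and EGFP-fused SARS-CoV-2 PLpro, then kept 24 h at 37 °C in DMEM with 5% FBS plus conjugate. Lysates BCA-normalised, 30 μg per lane. Western blot probed with anti-ISG15, anti-GFP and anti-GAPDH (1:1000), ECL detection.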
(In general: In western blotting, separated proteins are transferred to a membrane and probed.)

The test system of data set [11] is HEK-293T. Kind of data set: Antiviral activity in HEK293T cells co-transfected with plasmids encoding Renilla luciferase, Firefly luciferase is driven by IFN-beta promoter, MAVS assessed as recovery of suppressed IFN-beta promoter activity at 10 to 100 uM by Dual-Luciferase reporter assay relative to control. It counts as functional, cell-based. The settings on record: Homo sapiens, dose 10-100 µM. The method in brief: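 HEK293T cells co-transfected with Renilla luciferase reference, IFN-β promoter-driven firefly luciferase, MAVS and SARS-CoV-2 PLpro, then treated with conjugate. Activity scaled to the ISG15-plasmid positive control set as 100%; blank plasmid as negative control; unpaired two-tailed t-test.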

For data set [12], the system named is Severe acute respiratory syndrome coronavirus 2. As to the kind of experiment: Binding affinity to SARS-CoV-2 PLpro assessed as covalent bond formation at Cys111 at 10 uM incubated for 1 hr by SDS-PAGE analysis.
For data set [13] the test system is unchanged. As to the kind of experiment: Binding affinity to SARS-CoV-2 PLpro assessed as covalent bond formation at 10 uM incubated for 1 hr by SDS-PAGE analysis. The method in brief:
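FAM-labeled peptides (10 μM) incubated with purified SARS-CoV-2 PLpro (5 μM) in PBS for 1 h. Covalent adduct detected by SDS gel analysis.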

The test system is the same in data set [14]. As to the kind of experiment: Inhibition of SARS-CoV-2 PLpro using LRGG-ACC as substrate at <=1000 uM preincubated for 60 mins followed by substrate addition and measured for 30 mins by enzymatic assay. The settings on record: dose microM <=1000, time 90.0 min. The gist of the method:
as §1

The structures appear in SMILES notation. Calls of active or inactive are those of the source. The calls are words filed in the database; no cut-off is given here. *1 amine or outer side, *2 acyl side, *3 side chain or, on linkers, in order; H or OH if unused. Where a SMILES comes first, the peptide text is derived from it. Bridges are numbered along the chain shown (N, C = ends). [ ]: non-standard residue; d: D form. The star is where a group is joined. Met(S-mXyl) = C[S+](CC[C@H](N[*:1])C(=O)[*:2])Cc1cccc(C[*:3])c1; 5FAM = O=C1OC2(c3ccc(O)cc3Oc3cc(O)ccc32)c2ccc(C(=O)*)cc21; X1 = Cc1ccc(N*)cc1C(=O)NC(C)c1cccc2ccccc12

With `Cc1ccc(NC(=O)CC[C@H](N)C(=O)N[C@@H](CC(C)C)C(=O)N[C@@H](CCCNC(=N)N)C(=O)NCC(=O)NCC(=O)O)cc1C(=O)NC(C)c1cccc2ccccc12` (stereo not given in full) (H-E(X1)LRGG-OH), in data set [1], the outcome was inactive. For the same compound, the Drug uptake entry in data set [2] is reported as “Active”. Also, the inhibition entry in data set [3] and in data set [5] was “inactive” each time. The IC50 (commonly the midpoint of a concentration-inhibition curve) in data set [4] turned out to be 15.4 µM.

For the compound `Cc1ccc(NC(=O)CC[C@H](NC(=O)c2ccc3c(c2)C(=O)OC32c3ccc(O)cc3Oc3cc(O)ccc32)C(=O)N[C@H]2CC[S+](C)Cc3cccc(c3)CSC[C@@H](C(=O)O)NC(=O)CNC(=O)[C@H](CCCNC(=N)N)NC(=O)[C@H](CC(C)C)NC2=O)cc1C(=O)NC(C)c1cccc2ccccc12` (stereo not given in full) (5FAM-E(X1)[Met(S-mXyl)]LRGC-OH; thioether 2-6), in the data set with HEK293T, the result was Active.

Consider `Cc1ccc(NC(=O)CC[C@H](N)C(=O)N[C@H]2CSCc3cccc(c3)C[S+](C)CC[C@@H](C(=O)O)NC(=O)CNC(=O)[C@H](CCCNC(=N)N)NC(=O)[C@H](CC(C)C)NC2=O)cc1C(=O)NC(C)c1cccc2ccccc12` (stereo not given in full) (H-E(X1)CLRG[Met(S-mXyl)]-OH; thioether 2-6), for which the result in data set [1] and in data set [9] was Active. The Drug uptake result in data set [2] was “Active”. The inhibition entry in data set [3] is “Active”. Besides, the IC50 in data set [4] came to 8.63 µM. Also, the Activity result with HEK-293T [6] was “Non-Toxic”; in the data set with A549, “Non-Toxic”; in [7], “Non-Toxic”; in data set [8], “Dose-Dependent Effect”; in the data set on HEK-293T [10] it was “Dose-Dependent Effect”; in the data set with HEK-293T [11], “Dose-Dependent Effect”. Moreover, the inhibition result in data set [5] is “inactive”.

Consider `CC(C)C[C@@H]1NC(=O)[C@@H](N)CSCc2cccc(c2)C[S+](C)CC[C@@H](C(=O)O)NC(=O)CNC(=O)[C@H](CCCNC(=N)N)NC1=O` (stereo not given in full) (H-CLRG[Met(S-mXyl)]-OH; thioether 1-5), for which the outcome in data set [12] and in [13] was Active. Besides, the inhibition entry in data set [14] was “inactive”.

Take `C[S+]1CC[C@H](N)C(=O)N[C@@H](CCCNC(=N)N)C(=O)NCC(=O)NCC(=O)N[C@H](C(=O)O)CSCc2cccc(c2)C1` (stereo not given in full) (H-[Met(S-mXyl)]RGGC-OH; thioether 1-5): in data set [13], the outcome was Active. Further, the inhibition result in [14] is “inactive”.

`CC(C)C[C@H](N)C(=O)N[C@H]1CC[S+](C)Cc2cccc(c2)CSC[C@@H](C(=O)O)NC(=O)CNC(=O)CNC1=O` (stereo not given in full) (H-L[Met(S-mXyl)]GGC-OH; thioether 2-5): the inhibition entry in data set [14] was “inactive”.

`Cc1ccc(NC(=O)CC[C@H](NC(=O)c2ccc3c(c2)C(=O)OC32c3ccc(O)cc3Oc3cc(O)ccc32)C(=O)N[C@H]2CSCc3cccc(c3)C[S+](C)CC[C@@H](C(=O)O)NC(=O)CNC(=O)[C@H](CCCNC(=N)N)NC(=O)[C@H](CC(C)C)NC2=O)cc1C(=O)NC(C)c1cccc2ccccc12` (stereo not given in full) (5FAM-E(X1)CLRG[Met(S-mXyl)]-OH; thioether 2-6): the result with HEK293T was Active.
